Published values from different studies.
Protocols differ between the studies behind these lines.
Target: cAMP-dependent protein kinase catalytic subunit PRKX (PRKX, Homo sapiens, UniProt P51817)
One construct used (P51817 1-358): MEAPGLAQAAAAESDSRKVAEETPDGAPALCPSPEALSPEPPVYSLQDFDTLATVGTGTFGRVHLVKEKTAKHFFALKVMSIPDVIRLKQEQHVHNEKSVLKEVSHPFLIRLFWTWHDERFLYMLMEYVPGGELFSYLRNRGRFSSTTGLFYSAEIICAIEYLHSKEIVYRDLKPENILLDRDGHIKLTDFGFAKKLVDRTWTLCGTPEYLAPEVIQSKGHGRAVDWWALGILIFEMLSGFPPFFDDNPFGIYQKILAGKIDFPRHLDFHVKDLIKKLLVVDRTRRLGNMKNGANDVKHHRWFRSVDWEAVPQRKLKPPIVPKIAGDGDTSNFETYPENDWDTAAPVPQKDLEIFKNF

Cn1cc(Cl)c2c(Oc3c(F)cc(Nc4cc(Cl)nc(N)n4)cc3F)ccnc21  remaining binding (cell-free assay, competition with immobilised ligand; 0.1 µM): 100%
Cc1cnn2ncc(-c3ccnc(N(C)C)n3)c2c1  remaining binding (binding; 1 µM): 85%
COc1ncc2cc3ccccc3nc2c1C#N  remaining binding (cell-free assay, competition with immobilised ligand; 5 µM): 82%
Nc1cnc(N2CCc3cc(S(=O)(=O)Nc4c(F)cc(Cl)cc4F)cc(N4CCCC4=O)c32)nc1  remaining binding (cell-free assay, competition with immobilised ligand; 1 µM): 99%
O=C(Nc1c[nH]nc1C(=O)NC1CCNCC1)c1cc(F)cc(F)c1  remaining binding (binding, competition with immobilised ligand; 1 µM): 94%
Cc1cnc(Nc2ccc(C(=O)N3CCC(N4CCCC4)CC3)cc2)nc1-c1cc2ccccc2s1  remaining binding (binding, competition with immobilised ligand; 1 µM): 72%
N[C@@H]1CCN(c2nccc(-c3cnn4ncccc34)n2)C1  remaining binding (binding; 1 µM): 100%
CCCOc1ccc([C@H]2[C@H](C(=O)O)[C@@H](c3ccc4c(c3)OCO4)CN2CC(=O)Nc2c(CC)cccc2CC)cc1  remaining binding (cell-free assay, competition with immobilised ligand; 1 µM): 91%
COc1ccnn2ncc(-c3ccnc(N(C)C)n3)c12  remaining binding (binding; 1 µM): 100%
c1cncc(-c2cccc(Nc3nccc(NC4CCCCC4)n3)c2)c1  remaining binding (binding, competition with immobilised ligand; 10 µM): 80%
CCOC(=O)c1cc2cc(-c3cc(C(=O)NCc4ccc(C(=O)O)cc4)nn3C)ccc2[nH]1  remaining binding (cell-free assay, competition with immobilised ligand; 0.1 µM): 100%
O=C(c1ccc(Nc2ncc(Cl)c(-c3cc4ccccc4s3)n2)cc1)N1CCC(N2CCCC2)CC1  remaining binding (binding, competition with immobilised ligand; 1 µM): 67%
O=C(Nc1cnc(Oc2ccc(F)cc2)nc1)N1CCc2ncccc2[C@@H]1c1ccc(F)cc1  remaining binding (cell-free assay, competition with immobilised ligand; 1 µM): 93%
FC(F)(F)Oc1cccc(-c2cnc3ccc(-c4ccncc4)nn23)c1  remaining binding (cell-free assay, competition with immobilised ligand; 5 µM): 85%
C[C@H]1CCN(c2nccc(-c3cnn4ncccc34)n2)C1  remaining binding (binding; 1 µM): 100%
O=C(NCCCN1CCOCC1)c1ccc(Nc2nccc(-c3cc4ccccc4s3)n2)cc1  remaining binding (binding, competition with immobilised ligand; 1 µM): 85%
F[C@@H]1CCN(c2nccc(-c3cnn4ncccc34)n2)C1  remaining binding (binding; 1 µM): 100%
CCN1CCN(Cc2ccc(C(=O)Nc3ccc(C)c(Oc4ccc5c(c4)CC(=O)N5)c3)cc2C(F)(F)F)CC1  remaining binding (binding, competition with immobilised ligand; 1 µM): 100%
c1cnn2ncc(-c3ccnc(N4CCC45COC5)n3)c2c1  remaining binding (binding; 1 µM): 68%
CNC(=O)Nc1ccc2c(c1)[C@@]1(CC2)OC(=O)N(CC(=O)N(Cc2ccc(F)cc2)[C@@H](C)C(F)(F)F)C1=O  remaining binding (cell-free assay, competition with immobilised ligand; 1 µM): 100%
COc1cnc(Nc2cccc(S(N)(=O)=O)c2)nc1N1CCN(c2ccccc2)C(=O)C1  remaining binding (binding, competition with immobilised ligand; 1 µM): 91%
